Holding throughout (type): functional, cell-based
Assay [1] relates to K562. As to the kind of experiment: Cytotoxicity against human K562 cells after 48 hrs. To be noted: K562, 48 h. The gist of the method: (§1)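 Human lines obtained from Shanghai Cell Bank and kept in RPMI1640 with hormone-free 15% heat-inactivated FBS, 2 mM glutamine, 100 U/mL penicillin G and 100 µg/mL streptomycin. Seeded in 96-well plates at 5 × 10^4 cells/mL (K562) or 4 × 10^4 cells/mL (MKN45, HepG2). Exposed to compounds for 48 h, then viability was read by CCK-8 at 450 and 650 nm. IC50 is from triplicate experiments.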

The subject of assay [2] is MKN-45. The assay is described as follows: Cytotoxicity against human MKN45 cells after 48 hrs. The following applies: MKN-45, 48 h. The procedure, abridged:
as §1

The subject of assay [3] is HepG2. The assay is described as follows: Cytotoxicity against human HepG2 cells after 48 hrs. To be noted: HepG2, 48 h. The procedure, abridged:
as §1

Where only a bound is given, the exact number is not on record here.

With `C=C1C(=O)[C@]23[C@H](O)[C@H]1C[C@H](O)[C@H]2[C@]12CCCC(C)(C)[C@H]1[C@H](O)[C@]3(O)O[C@@H]2OC` [XEROPHILUSIN XI], the IC50 in assay [1], in assay [2] and in assay [3] was more than 10 µM each time.

`C=C1C(=O)[C@]23C[C@H]1CC[C@H]2[C@@]12CO[C@@]3(O)[C@@H](O)[C@@H]1C(C)(C)CC[C@H]2O` [XEROPHILUSIN I]: the values for the IC50 in assay [1], in assay [2] and in assay [3] were 7.6 µM, 6.2 µM and 4 µM, respectively.

As for `C=C1C(=O)[C@]23[C@H](O)[C@H]1C[C@H](OC(C)=O)[C@H]2[C@]12CCCC(C)(C)[C@H]1[C@H](O)[C@]3(O)O[C@@H]2OC` [XEROPHILUSIN XII], the half-maximal inhibitory concentration (IC50) in assay [1] is 3.6 µM; in assay [2], 2.1 µM; in assay [3] it was 4.9 µM.

Take `C=C1C(=O)[C@@]23[C@@H]4O[C@H]5O[C@@]2(O)[C@@H](O)[C@@H]2C(C)(C)CCC[C@]52[C@@H]3[C@@H](O)C[C@@H]14` [MACROCALIN B]: the concentration for half-maximal inhibition (IC50) in assay [1], in assay [2] and in assay [3] was more than 10 µM each time.

For the molecule `C=C1C(=O)[C@]23[C@H](O)[C@H]1C[C@H](O)[C@H]2[C@]1(C=O)CCCC(C)(C)[C@H]1C(=O)[C@@H]3O` [XEROPHILUSINE I], the concentration for half-maximal inhibition (IC50) in assay [1] stood at 0.04 µM; in assay [2], 2.8 µM; in assay [3], 0.19 µM.

On to `C=C1C(=O)[C@]23[C@H](O)[C@H]1CC[C@H]2[C@]12CCC[C@@](C)(CO)[C@H]1[C@H](O)[C@]3(O)OC2` [XEROPHILUSIN IV], for which the IC50 in assay [1], in assay [2] and in assay [3] was more than 10 µM in each case.

As to `C=C1C(=O)[C@]23[C@H](O)[C@H]1CC[C@H]2[C@@]12CCC[C@@]4(C)CO[C@H]1O[C@@]3(O)[C@@H](O)[C@H]42` [XEROPHILUSIN D], the IC50 worked out at 9 µM in assay [1], 3.9 µM in assay [2] and 4.2 µM in assay [3].

In the case of `C=C1C(=O)[C@@]23[C@@H]4OC5O[C@@]2(O)[C@@H](O)[C@@H]2C(C)(C)CC[C@@H](O)[C@]52[C@@H]3CC[C@@H]14` [PONICIDIN], the IC50 in assay [1] is 1.3 µM; in assay [2], more than 10 µM; in assay [3], 0.96 µM.

On to `C=C1[C@@H](OC(C)=O)[C@]23[C@H](O)[C@H]1CC[C@H]2[C@]12CCCC(C)(C)[C@H]1[C@H](OC(C)=O)[C@]3(O)OC2` [RABDOTERNIN C], for which the IC50 in assay [1], in assay [2] and in assay [3] was more than 10 µM each time.

`C=C1C(=O)[C@@]23C(=O)[C@@H](O)[C@@H]4C(C)(C)CCC[C@@]4(C=O)[C@@H]2[C@@H](O)C[C@@H]1[C@H]3O` [XEROPHILUSIN II]: the half-maximal inhibitory concentration (IC50) is 1 µM in assay [1], more than 10 µM in assay [2] and 4.5 µM in assay [3].

For the molecule `C=C1C(=O)[C@@]23[C@@H]4O[C@H]5O[C@@]2(O)[C@@H](O)[C@@H]2C(C)(C)CCC[C@]52[C@@H]3[C@@H](OC(C)=O)C[C@@H]14` [XEROPHILUSIN A], the values for the 50% inhibitory concentration (IC50) in assay [1], in assay [2] and in assay [3] were 1.6 µM, more than 10 µM and more than 10 µM, respectively.

`COC[C@@H]1C(=O)[C@]23[C@H](O)[C@H]1C[C@H](OC(C)=O)[C@H]2[C@]12CCCC(C)(C)[C@H]1[C@H](O)[C@]3(O)OC2` [XEROPHILUSIN X1]: the IC50 in assay [1] is 1.5 µM; in assay [2], 3.9 µM; in assay [3], 1.9 µM.

For the molecule `C=C1C(=O)[C@]23[C@H](O)[C@H]1CC[C@H]2[C@@]12C(OC)O[C@@]3(O)[C@@H](O)[C@@H]1C(C)(C)CC[C@H]2O` (stereo not given in full) [RABDOTERNIN E], the IC50 in assay [1] was 2.4 µM; in assay [2], more than 10 µM; in assay [3] it was more than 10 µM.

Regarding `C=C1C(=O)[C@]23[C@H](O)[C@H]1CC[C@H]2[C@@]12CO[C@@]3(O)[C@@H](O)[C@@H]1[C@](C)(COC(C)=O)CC[C@H]2O` [xerophilusin G], the concentration for half-maximal inhibition (IC50) in assay [1], in assay [2] and in assay [3] was more than 10 µM throughout.

For the molecule `C=C1C(=O)[C@]23[C@H](O)[C@H]1C[C@H](OC(C)=O)[C@H]2[C@]12CCCC(C)(C)[C@H]1C(=O)[C@]3(O)[C@H]2O` [XEROPHILUSIN F], the IC50 in assay [1] is 4.3 µM; in assay [2], more than 10 µM; in assay [3], 4.9 µM.

Take `C=C1C(=O)[C@]23[C@H](O)[C@H]1CC[C@H]2[C@]12CCCC(C)(C)[C@H]1[C@H](O)[C@]3(O)OC2=O` [XEROPHILUSIN N]: the IC50 was 1.2 µM in assay [1], 4.8 µM in assay [2] and more than 10 µM in assay [3].

Take `C=C1C(=O)[C@@]23[C@@H]4O[C@H]5O[C@@]2(O)[C@@H](O)[C@@H]2C(C)(C)CCC[C@]52[C@@H]3CC[C@@H]14` [XEROPHILUSIN B]: the half-inhibitory concentration (IC50) turned out to be 4.1 µM in assay [1], 0.4 µM in assay [2] and 3.9 µM in assay [3].

On to `C=C1C(=O)[C@]23[C@H](O)[C@H]1C[C@H](O)[C@H]2[C@@]12CO[C@@]3(O)[C@@H](O)[C@@H]1[C@](C)(COC(C)=O)CC[C@H]2O` [XEROPHILUSIN VI], for which the half-maximal inhibitory concentration (IC50) in assay [1], in assay [2] and in assay [3] was more than 10 µM throughout.

Regarding `C=C1C(=O)[C@]23[C@H](O)[C@H]1CC[C@H]2[C@]12CCC[C@@](C)(COC(C)=O)[C@H]1[C@H](O)[C@]3(O)OC2` [LONGIKAURIN B], the half-inhibitory concentration (IC50) was determined as 1.6 µM in assay [1], 0.49 µM in assay [2] and 1.2 µM in assay [3].

`C=C1[C@@H](O)[C@]23[C@H](O)[C@H]1C[C@H](O)[C@H]2[C@]12CCCC(C)(C)[C@H]1[C@H](OC(C)=O)[C@]3(O)OC2` [RABDOTERNIN D]: the IC50 in assay [1], in assay [2] and in assay [3] was more than 10 µM throughout.

Take `C=C1C(=O)[C@]23[C@H](O)[C@H]1C[C@H](OC(C)=O)[C@H]2[C@]12CCCC(C)(C)[C@H]1[C@H](O)[C@]3(O)OC2` [XEROPHILUSIN K]: the concentration for half-maximal inhibition (IC50) in assay [1] came out at 1.4 µM; in assay [2] it was 5.6 µM; in assay [3], 2.2 µM.

`C=C1[C@@H](O)[C@]23[C@H](O)[C@H]1CC[C@H]2[C@@]12CO[C@@]3(O)[C@@H](O)[C@@H]1[C@](C)(CO)CC[C@H]2O` [XEROPHILUSIN V]: the half-maximal inhibitory concentration (IC50) in assay [1], in assay [2] and in assay [3] was more than 10 µM each time.

`C=C1C(=O)[C@]23[C@H](O)[C@H]1C[C@H](O)[C@H]2[C@]12CCCC(C)(C)[C@H]1[C@H](O)[C@]3(O)OC2` [ROSTHORIN A]: the IC50 in assay [1] stood at 0.33 µM; in assay [2], 5.4 µM; in assay [3], 6.4 µM.

In the case of `C=C1C(=O)[C@]23[C@H](O)[C@H]1CC[C@H]2[C@@]12C(O)O[C@@]3(O)[C@@H](O)[C@@H]1C(C)(C)CC[C@H]2O` (stereo not given in full) [HEBEIRUBESCENSINS H], the IC50 in assay [1] was 5.3 µM; in assay [2], more than 10 µM; in assay [3] it was more than 10 µM.

Turning to `C=C1C(=O)[C@]23C[C@H]1CC[C@H]2[C@@]12CO[C@@]3(O)[C@@H](O)[C@@H]1[C@](C)(COC(C)=O)[C@@H](O)C[C@H]2O` [MAOECRYSTAL I], the IC50 was more than 10 µM in assay [1], 1.3 µM in assay [2] and more than 10 µM in assay [3].

On to `C=C1C(=O)[C@]23[C@H](O)[C@H]1C[C@H](O)[C@H]2[C@]12CCCC(C)(C)[C@H]1C(=O)[C@]3(O)[C@H]2O` [PHYLLOSTACHYSIN A], for which the IC50 was 6.6 µM in assay [1] and 3 µM in assay [2].

With `C=C1C(=O)[C@]23C[C@H]1C[C@@H](O)[C@H]2[C@]12CCC[C@@](C)(COC(C)=O)[C@H]1[C@H](O)[C@]3(O)OC2` [LONGIKAURIN D], the IC50 in assay [1] is 0.56 µM; in assay [2], 0.34 µM; in assay [3] it was 0.56 µM.

On to `C=C1C(=O)[C@]23[C@H](O)[C@H]1CC[C@H]2[C@]12[C@H](O)CCC(C)(C)[C@H]1[C@H](O)[C@]3(O)O[C@@H]2O` [HEBEIRUBESCENSINS G], for which the IC50 in assay [1] was 5.3 µM; in assay [2] it was more than 10 µM; in assay [3] it was more than 10 µM.

Consider `C=C1C(=O)[C@]23C[C@H]1C[C@@H](O)[C@@H]2[C@@]1(CCC[C@@](C)(COC(C)=O)[C@H]1C=O)COC3=O` [TRICHORABDAL B], for which the IC50 in assay [1], in assay [2] and in assay [3] was more than 10 µM throughout.

On to `C=C1[C@@H]2C[C@H](OC(C)=O)[C@H]3[C@]45CCCC(C)(C)[C@H]4[C@H](OC(C)=O)[C@](O)(OC5)[C@]3([C@@H]2O)[C@H]1O` [XEROPHILUSIN X], for which the IC50 in assay [1], in assay [2] and in assay [3] was more than 10 µM throughout.

With `C=C1C(=O)[C@]23C[C@H]1CC[C@H]2[C@@]12CO[C@@]3(O)[C@@H](O)[C@@H]1[C@](C)(COC(C)=O)CC[C@H]2O` [XEROPHILUSIN H], the IC50 in assay [1], in assay [2] and in assay [3] was more than 10 µM each time.

As for `CC(=O)O[C@H]1C[C@H]2C3=C(O[C@]4(CC3)C(=O)[C@@]35[C@@H]6O[C@H]7O[C@@]3(O)[C@@H](O)[C@@H]3C(C)(C)CCC[C@@]73[C@@H]5[C@@H](OC(C)=O)C[C@H]64)[C@@]34[C@@H]2O[C@H]2O[C@@]3(O)[C@@H](O)[C@@H]3C(C)(C)CCC[C@]23[C@H]14` [enanderinanin J], the IC50 in assay [1], in assay [2] and in assay [3] was more than 10 µM each time.

The record behind these values is ChEMBL document CHEMBL1141259, “Cytotoxic ent-kauranoids from the medicinal plant Isodon xerophilus” (J Nat Prod, 2007).
